Compound activity: PubChem, several laboratories
DTT redox prof: compounds producing H2O2 with reducing agent – biochemical, NIH compound library profiling, artefact control for MLSCN library redox annotation, primary screen; DTT-dependent redox cycling H2O2, phenol red/HRP absorbance; 100% = 100 µM peroxide control, 0% = buffer; activation, % at 10 µM; 200,000 tested, 0.03% active;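 active means activation of at least 50% relative to the plate's high and low controls in the primary single-dose screen; inactive means activation below 50%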;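 further: compound incubated with DTT at 0.8 mM final as the reducing agent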
PKD1 kinase inh: inhibitors of human PKD1 kinase; Q15139; PKD1 kinase fluorescence polarization assay; inhibition, % (no concentration beside the values); 200,000 tested, 0.056% active; in the data active means inhibition above about 50%
Arbovirus anti: blocks arbovirus infection; arbovirus infection cell-based antiviral screen; inhibition, % at 10 µM; 200,000 tested, 0.37% active; AID 1251; in the data active means inhibition above about 30%
p97 ATPase inh: blocks human p97 ATPase activity | P55072 | recombinant p97 ATPase, Kinase-Glo ATP luminescence, 3 h | inhibition, % at 8 µM | 220,000 tested, 0.42% active; in the data active means inhibition above about 15%;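 further: 0% = DMSO vehicle and 100% = wells lacking enzyme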
Target sequence (P55072 whole entry, looked up): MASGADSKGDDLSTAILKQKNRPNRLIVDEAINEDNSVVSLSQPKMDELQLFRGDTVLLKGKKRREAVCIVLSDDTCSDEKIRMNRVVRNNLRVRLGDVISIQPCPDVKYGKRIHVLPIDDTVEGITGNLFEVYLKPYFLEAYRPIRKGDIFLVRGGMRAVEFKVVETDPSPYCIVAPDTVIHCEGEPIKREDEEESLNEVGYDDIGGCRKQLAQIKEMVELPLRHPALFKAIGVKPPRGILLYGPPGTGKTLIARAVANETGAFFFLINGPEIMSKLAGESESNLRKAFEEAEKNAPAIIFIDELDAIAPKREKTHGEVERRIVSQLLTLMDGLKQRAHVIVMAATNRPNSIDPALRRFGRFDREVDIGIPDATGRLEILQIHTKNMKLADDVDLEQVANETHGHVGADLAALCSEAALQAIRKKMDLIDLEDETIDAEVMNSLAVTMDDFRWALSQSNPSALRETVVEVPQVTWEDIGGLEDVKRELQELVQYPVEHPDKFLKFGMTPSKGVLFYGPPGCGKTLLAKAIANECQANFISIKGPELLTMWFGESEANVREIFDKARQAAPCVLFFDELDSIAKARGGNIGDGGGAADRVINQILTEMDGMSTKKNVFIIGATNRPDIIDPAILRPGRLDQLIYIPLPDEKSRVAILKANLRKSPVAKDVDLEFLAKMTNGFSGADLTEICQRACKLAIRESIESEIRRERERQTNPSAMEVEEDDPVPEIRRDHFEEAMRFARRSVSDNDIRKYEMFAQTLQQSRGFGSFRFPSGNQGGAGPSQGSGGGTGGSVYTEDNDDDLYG
Wee1 degr inh: blocks degradation of human Wee1 kinase; HeLa Luc-Wee1K328M stability, luciferase luminescence; 100% = proteasome inhibitor MG132 effect; 220,000 tested, 1.2% active; AID 1321; reporter increase, % at 5 µM;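 active means activation above the mean of all tested compounds plus 3 SD, set per screening run, cut at about 8.8% in these data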;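 further: cells exposed to compound for 20 h before luminescence read; 0% = DMSO alone and 100% = MG132 at 30 µM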
RBBP9 inhibitor: human RBBP9 hydrolase inhibition | 220,000 tested, 0.2% active | AID 1515 | recombinant RBBP9, FP-Rh probe fluorescence polarization | inhibition, % at 7.94 µM;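 active means inhibition above the campaign mean of all tested compounds plus 3 SD, cut at about 14% in these data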;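 further: plate controls were DMSO wells with RBBP9 for no effect and wells lacking RBBP9 protein for full effect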
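Measured by – fluorescence polarization · Test system – RBBP9 protein · Input – 2.5 µM RBBP9 dispensing solution, before mixing · Measure – percent inhibition from mP, scaled between DMSO and no-protein wells · Benchmarks – DMSO-treated enzyme wells and wells lacking RBBP9 · Times – preincubation 30 min plus labeling 45 min at 25 °C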
An asterisk follows results filed as active. Sampled rows, rich in hits. Any-hit rate of the full collection: about 2.2%.

For COCCn1c(C)cc(C(=O)COc2ccc(C)nc2[N+](=O)[O-])c1C the results were DTT redox prof 1, PKD1 kinase inh 0, Arbovirus anti -11, p97 ATPase inh 15*, Wee1 degr inh -3 and RBBP9 inhibitor -2.
Screening Cc1nn(C)c(Oc2ccc(Cl)cc2)c1C(=O)Nc1ccc(F)cc1F returned DTT redox prof 0, PKD1 kinase inh 3, Arbovirus anti 4, p97 ATPase inh -1, Wee1 degr inh 0 and RBBP9 inhibitor 2.
Screening CCC(CC)C(=O)Nc1cccc(C(=O)c2ccccc2)c1 returned DTT redox prof 0, PKD1 kinase inh 0, Arbovirus anti -4, p97 ATPase inh -7, Wee1 degr inh 9.4* and RBBP9 inhibitor -4.
For O=C(O)c1ccc(N=Nc2c(O)[nH]c3cc(Cl)ccc23)cc1 the results were p97 ATPase inh 9, Wee1 degr inh 12* and RBBP9 inhibitor 0.
For Nc1nc(COc2ccc3ccccc3c2)cs1 the results were DTT redox prof 2, PKD1 kinase inh -8, Arbovirus anti 1, p97 ATPase inh 2, Wee1 degr inh 9.0* and RBBP9 inhibitor 1.
`CC(C)Sc1nc(SCC(=O)NCc2ccco2)c2c3c(sc2n1)COC(C)(C)C3` gave DTT redox prof -2, PKD1 kinase inh -4, Arbovirus anti 16, p97 ATPase inh 1, Wee1 degr inh 9.8* and RBBP9 inhibitor -10.
`CCCCCNC(=O)c1ccc2c(=O)n(CCOC)c(=O)[nH]c2c1` gave DTT redox prof 0, PKD1 kinase inh -6, Arbovirus anti -8, p97 ATPase inh 0, Wee1 degr inh 10.0* and RBBP9 inhibitor -7.
CC(=O)CC1=NC(C)(C)Cc2ccccc21 was read as DTT redox prof 0, PKD1 kinase inh 0, Arbovirus anti 7, p97 ATPase inh 2, Wee1 degr inh -3 and RBBP9 inhibitor -9.
For CCN1CCN(c2nc(Nc3ccc(NC(C)=O)cc3)nc(Nc3ccc(NC(C)=O)cc3)n2)CC1 the results were p97 ATPase inh 1, Wee1 degr inh 1 and RBBP9 inhibitor 1.
For O=C1/C(=C\c2ccco2)SC(=S)N1Cc1ccccc1 the results were DTT redox prof 2, PKD1 kinase inh -10, Arbovirus anti -2, p97 ATPase inh 1, Wee1 degr inh 5 and RBBP9 inhibitor -6.
O=C(O)CCNS(=O)(=O)c1ccc2c(c1)OCCCO2 was read as DTT redox prof -1, PKD1 kinase inh -2, Arbovirus anti 1, p97 ATPase inh -2, Wee1 degr inh 9.8* and RBBP9 inhibitor -3.
For COc1ccc(Cn2c(=O)[nH]c3cc(C(=O)NC4CCCC4)ccc3c2=O)cc1 the results were DTT redox prof -2, PKD1 kinase inh 56*, Arbovirus anti 0, p97 ATPase inh -7, Wee1 degr inh 1 and RBBP9 inhibitor -7.
Screening O=C(O)CCn1cc(/C=C/C(=O)c2ccc(Cl)cc2)c(-c2ccc(Br)cc2)n1 returned DTT redox prof 0, PKD1 kinase inh -5, Arbovirus anti 46*, p97 ATPase inh 6, Wee1 degr inh -1 and RBBP9 inhibitor -7.
`CSCC(C)N1CCC(CO)(CCc2ccccc2)CC1` (stereo unspecified) gave DTT redox prof -2, PKD1 kinase inh -11, Arbovirus anti 0, p97 ATPase inh 2, Wee1 degr inh 10.0* and RBBP9 inhibitor -7.
Screening CCC(CC)C(=O)Nc1cccc(C(=O)NC(C)(C)C)c1 returned DTT redox prof 0, PKD1 kinase inh 3, Arbovirus anti 0, p97 ATPase inh 3, Wee1 degr inh 0 and RBBP9 inhibitor 4.
For CC(C)Cn1c(=O)c(C(=O)NCc2ccccn2)c(O)c2ccccc21 the results were DTT redox prof 0, PKD1 kinase inh -1, Arbovirus anti -17, p97 ATPase inh -8, Wee1 degr inh 12* and RBBP9 inhibitor -15.
COc1cc2[nH]c(=O)n(Cc3ccc(C(=O)NC4CCCC4)cc3)c(=O)c2cc1OC was read as DTT redox prof 0, PKD1 kinase inh -2, Arbovirus anti -1, p97 ATPase inh -1, Wee1 degr inh -2 and RBBP9 inhibitor -3.
CCOC(=O)CSc1ccc(C(=O)Nc2ccc(OC)cc2)cn1 was read as DTT redox prof 0, PKD1 kinase inh 8, Arbovirus anti -1, p97 ATPase inh -4, Wee1 degr inh 9.4* and RBBP9 inhibitor -11.
CCOC(=O)CSC1=N/C(=C\c2ccc(OC)c(OC)c2)C(=O)N1C was read as DTT redox prof 0, PKD1 kinase inh -6, Arbovirus anti 2, p97 ATPase inh -4, Wee1 degr inh 0 and RBBP9 inhibitor -12.
CCCCNC(=O)CN(c1cc(C(F)(F)F)ccc1Cl)S(C)(=O)=O was read as DTT redox prof 0, PKD1 kinase inh 4, Arbovirus anti -7, p97 ATPase inh 0, Wee1 degr inh 0 and RBBP9 inhibitor 10.
For NC(=O)c1cc([N+](=O)[O-])ccc1NCc1cccnc1 the results were DTT redox prof -1, PKD1 kinase inh -7, Arbovirus anti 37*, p97 ATPase inh -3, Wee1 degr inh -1 and RBBP9 inhibitor 0.
COc1ccc(NC(=O)c2noc3c2CCC3)cc1 was read as DTT redox prof 0, PKD1 kinase inh -2, Arbovirus anti 0, p97 ATPase inh -9, Wee1 degr inh 1 and RBBP9 inhibitor -1.
For COc1ccc(-n2c(C)cc(-c3cn4cccc(C)c4n3)c2C)cc1 the results were DTT redox prof -1, PKD1 kinase inh -5, Arbovirus anti 15, p97 ATPase inh 4, Wee1 degr inh 8.8* and RBBP9 inhibitor -5.
CN(C)[C@@H]1C(=O)C(C(=O)NCN2CCCC2)=C(O)[C@@]2(O)C(=O)C3=C(O)c4c(O)cccc4[C@@](C)(O)C3CC12 (stereo partly specified) was read as DTT redox prof 1, PKD1 kinase inh 23, Arbovirus anti 2, p97 ATPase inh 23*, Wee1 degr inh -3 and RBBP9 inhibitor 2.
`CC(COc1ccccc1)N1CCC(CO)(CCc2ccccc2)CC1` (stereo unspecified) gave DTT redox prof 0, PKD1 kinase inh -7, Arbovirus anti -20, p97 ATPase inh 4, Wee1 degr inh -1 and RBBP9 inhibitor 3.
Screening O=C1COc2ccc(C(=O)COC(=O)Cc3ccccc3F)cc2N1 returned DTT redox prof -1, PKD1 kinase inh -11, Arbovirus anti -6, p97 ATPase inh 1, Wee1 degr inh 0 and RBBP9 inhibitor -5.
For CC1CC1C(=O)Nc1nc(-c2ccc(Cl)s2)cs1 (stereo unspecified) the results were DTT redox prof 0, PKD1 kinase inh 1, Arbovirus anti 44*, p97 ATPase inh -1, Wee1 degr inh 7 and RBBP9 inhibitor -11.
Screening CC(C)Sc1nc(SCC(=O)O)c2c3c(sc2n1)COC(C)(C)C3 returned p97 ATPase inh -6, Wee1 degr inh 6 and RBBP9 inhibitor -1.
